In ChEMBL document CHEMBL5385869, “Novel 4-aminoquinolines: Synthesis, inhibition of the Mycobacterium tuberculosis enoyl-acyl carrier protein reductase, antitubercular activity, SAR, and preclinical evaluation” (Eur J Med Chem, 2023):
pKd: −log10 of the molar value.

Columns and labels:
[1] = Toxicity in CF-1 mouse assessed as reduction in body weight at 300 to 450 uM/kg, po administered daily for 14 days; assay type: organism-based; conditions: in vivo, 336 h, dose 300-450 µM/Kg, time 14 day
Summary of the method: (§1)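 Mice were infected with M. tuberculosis H37Rv. From 7 days after infection, test and reference drugs were given daily by oral gavage for 14 days, with a vehicle-only group. Body weight was followed over the course of the experiment.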

[2] = target: T1, Enoyl-[acyl-carrier-protein] reductase [NADH] (Mycobacterium tuberculosis, UniProt P9WGR1); assay: Binding affinity to Mycobacterium tuberculosis InhA assessed as dissociation constant at 250 uM at 15 degreeC in presence of NADH by fluorescence spectroscopy
T1 sequence (P9WGR1 whole entry): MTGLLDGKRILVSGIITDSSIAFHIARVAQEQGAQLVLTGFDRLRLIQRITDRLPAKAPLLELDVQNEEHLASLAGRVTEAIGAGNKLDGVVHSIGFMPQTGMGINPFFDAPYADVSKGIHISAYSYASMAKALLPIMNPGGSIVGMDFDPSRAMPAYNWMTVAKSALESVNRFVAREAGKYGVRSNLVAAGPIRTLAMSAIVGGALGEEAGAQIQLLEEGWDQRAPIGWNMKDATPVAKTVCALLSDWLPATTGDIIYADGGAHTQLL
Summary of the method: (§2)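 Titration of pre-formed MtInhA:NADH complex (2 mL of 3 μM enzyme with 20 μM NADH), adding microliter aliquots of 250 μM ligand stock with dilution kept ≤1%. Intrinsic fluorescence read at 295 nm excitation, 310–500 nm emission. Temperatures 15, 20, 25 and 30 °C. KD is fitted to a hyperbolic isotherm. ΔH°, ΔS° and ΔG° come from van't Hoff analysis of KD across temperatures.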

[3] = Toxicity in mouse assessed as effect on spleen weight at 300 mg/kg administered as single dose and measured for 14 days; assay type: organism-based; conditions: in vivo, 336 h, time 14 day
Summary of the method: (§3)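 Acute oral toxicity study. At day 14 the animals were euthanized, and kidneys, liver and spleen were weighed and inspected macroscopically.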

[4] = target: T1, Enoyl-[acyl-carrier-protein] reductase [NADH]; assay: Binding affinity to Mycobacterium tuberculosis InhA assessed as dissociation constant at 250 uM at 30 degreeC in presence of NADH by fluorescence spectroscopy; summary of the method: as §2
[5] = Toxicity in CF-1 mouse assessed as reduction in body weight at 300 uM/kg, po administered daily for 14 days; assay type: organism-based; conditions: in vivo, 336 h, time 14 day; summary of the method: as §1
[6] = Toxicity in mouse assessed as effect on body weight at 300 mg/kg administered as single dose and measured for 14 days; assay type: organism-based; conditions: in vivo, 336 h, time 14 day; summary of the method: as §3
[7] = Toxicity in mouse assessed as effect on lung weight at 300 mg/kg administered as single dose and measured for 14 days; assay type: organism-based; conditions: in vivo, 336 h, time 14 day

**Q.** Which results are given for `Cc1cc(Nc2ccc(N3CCCCC3)cc2)c2cc(Br)ccc2n1`?
**A.** Activity [1]: Non-Toxic; pKd [2]: 6.55; Activity [3]: Non-Toxic; pKd [4]: 5.87; Activity [5]: Non-Toxic; Activity [6]: Non-Toxic; Activity [7]: Non-Toxic
